Assay [1] in a line: RPL19A-GFP modulators, yeast TOR pathway, confirmation, cell-based, S. cerevisiae, flow cytometry, cherry picks, mother/daughter gates (AID 2270;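 active = GFP response below 50% of the DMSO control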). The following applies: S. cerevisiae RPL19A-GFP strain, 3 h, at 10 µM, stronger effect = lower value, 100 = same GFP as DMSO wells. On the technique in general: Flow cytometry measures light scatter and fluorescence of single cells or particles in a stream.

Assay [2] can be described thus: LAP4-GFP expression modulators in yeast, confirmation, cell-based, cherry picks, flow cytometry, mother/daughter gates (AID 2271;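 active = GFP response above 150% of the DMSO control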;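 note: ratio of sample to DMSO plate mean so 100% equals DMSO level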). To be noted: S. cerevisiae LAP4-GFP strain, 3 h, at 10 µM, stronger effect = higher value, 100 means same as DMSO control. In outline:
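Material: Alexa Fluor 633-labelled Saccharomyces cerevisiae GFP-fusion strain, single-plex | Amount: Yeast cells seeded at OD600 of 0.2 | Buffer or medium: SC growth medium | Schedule: 3 h exposure, 30 °C | Measured by: HT flow cytometry, GFP fluorescence channel | Evaluation: % GFP response vs DMSO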

The nature of assay [3]: modulators of MEP2-GFP levels in yeast, confirmation, S. cerevisiae, flow cytometry GFP, cherry picks (AID 2272;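 active = GFP response above 150% of the DMSO control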;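 note: ratio of well signal to plate DMSO mean so 100% equals DMSO level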). The following applies: S. cerevisiae MEP2-GFP strain, 3 h, at 10 µM, stronger effect = higher value.
Assay [4] is described as follows: AGP1-GFP expression modulators, hit retest, confirmation, cell-based, flow cytometry, S. cerevisiae, cherry picks (AID 2273).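 Note: median GFP channel fluorescence over the whole cell population gate.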 To be noted: S. cerevisiae AGP1-GFP strain, 3 h, at 10 µM.
A short description of assay [5]: modulators of CIT2-GFP expression in yeast, confirmation, S. cerevisiae, GFP fusion, cherry picks, mother/daughter gates (AID 2274). To be noted: S. cerevisiae CIT2-GFP strain, flow cytometry, 3 h, at 10 µM, stronger effect = higher value.
The mark [6] stands for this setting: measured here: daughter cell gate.
Setting [7] is: measured here: mother cell gate.
[8] abbreviates: measured here: daughter cell gate response.
The mark [9] stands for this setting: measured here: mother cell gate response.

Activity calls are given as the source filed them.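 Rule for the calls, unless noted: active = GFP response above 150% of the DMSO level; inconclusive = fewer than 70 events counted for a yeast strain; inactive = the rest.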

For 11 compounds, GFP response vs DMSO, GFP response relative to DMSO and GFP response, % of DMSO results are on record in PubChem BioAssay.

With `O=c1oc2cc(Oc3c([N+](=O)[O-])cc(C(F)(F)F)cc3[N+](=O)[O-])ccc2c2c1CCCC2`, the GFP response vs DMSO is 95.4% (inactive) in assay [1], 90.7% in assay [1] (setting [6]), 86.8% in assay [1] (setting [7]) and 105% (inactive) in assay [3]. In addition, the figures for the GFP response relative to DMSO in assay [2], in assay [2] (setting [8]) and in assay [2] (setting [9]) were 246% (active), 153% and 249%, respectively. Besides, the GFP response, % of DMSO is 108% (inactive) in assay [4], 100% (inactive) in assay [5], 97.4% in assay [5] (setting [6]) and 94.4% in assay [5] (setting [7]).

Take `COc1cccc(N=Cc2nc(-c3ccccc3)oc2OC(C)=O)c1`: the GFP response vs DMSO was 97.4% (inactive) in assay [1], 96.1% in assay [1] (setting [6]), 98.7% in assay [1] (setting [7]) and 87.8% (inactive) in assay [3]. In addition, the values for the GFP response relative to DMSO in assay [2], in assay [2] (setting [8]) and in assay [2] (setting [9]) were 108% (inactive), 101% and 113%, respectively. In addition, the GFP response, % of DMSO in assay [4] is 87.5% (inactive); in assay [5], 95.5% (inactive); in assay [5] (setting [6]), 95.4%; in assay [5] (setting [7]), 95%.

Regarding `O=C(NCCCSc1ccccc1)c1cc(Cl)ccc1O`, the GFP response vs DMSO was 100% (inactive) in assay [1], 98% in assay [1] (setting [6]), 102% in assay [1] (setting [7]) and 104% (inactive) in assay [3]. The GFP response relative to DMSO in assay [2] was 108% (inactive); in assay [2] (setting [8]) it was 104%; in assay [2] (setting [9]), 110%. Besides, the GFP response, % of DMSO in assay [4] was 90.5% (inactive); in assay [5], 96.4% (inactive); in assay [5] (setting [6]) it was 96.4%; in assay [5] (setting [7]), 94.5%.

Take `O=C(O)c1ccccc1C(=O)Nc1ccccc1`: the GFP response vs DMSO in assay [1] was 101% (inactive); in assay [1] (setting [6]), 101%; in assay [1] (setting [7]) it was 99.5%; in assay [3], 96.8% (inactive). Further, the GFP response relative to DMSO is 94.4% (inactive) in assay [2], 92.6% in assay [2] (setting [8]) and 95.2% in assay [2] (setting [9]). In addition, the GFP response, % of DMSO in assay [4] was 104% (inactive); in assay [5], 102% (inactive); in assay [5] (setting [6]) it was 101%; in assay [5] (setting [7]) it was 101%.

Take `Cc1ccc(N(C(=O)CNC(=O)c2ccco2)C(C(=O)NC2CCCC2)c2cccnc2)cc1C` (stereo unspecified): the GFP response vs DMSO in assay [1] was 104% (inactive); in assay [1] (setting [6]) it was 100%; in assay [1] (setting [7]), 108%; in assay [3], 99% (inactive). Besides, the GFP response relative to DMSO was 95.7% (inactive) in assay [2], 95.9% in assay [2] (setting [8]) and 95.2% in assay [2] (setting [9]). Also, the GFP response, % of DMSO is 105% (inactive) in assay [4], 102% (inactive) in assay [5], 99.2% in assay [5] (setting [6]) and 102% in assay [5] (setting [7]).

On to `C=CCOc1ccccc1C(=O)/C=C1/C(=O)Nc2ccccc21`, for which the GFP response vs DMSO in assay [1] is 101% (inactive); in assay [1] (setting [6]), 102%; in assay [1] (setting [7]), 95%; in assay [3], 94.7% (inactive). The GFP response relative to DMSO in assay [2] was 142% (inactive); in assay [2] (setting [8]) it was 130%; in assay [2] (setting [9]) it was 148%. The GFP response, % of DMSO in assay [4] is 100% (inactive); in assay [5], 91.5% (inactive); in assay [5] (setting [6]), 95.6%; in assay [5] (setting [7]) it was 88.2%.

Consider `C/C(=N\NC(=O)c1ccc(Cl)c(Cl)c1)c1cccc(NC(=O)C(C)C)c1`, for which the GFP response vs DMSO in assay [1] was 99.9% (inactive); in assay [1] (setting [6]), 99.8%; in assay [1] (setting [7]) it was 101%; in assay [3] it was 99.5% (inactive). Besides, the GFP response relative to DMSO in assay [2] is 94.2% (inactive); in assay [2] (setting [8]) it was 93.6%; in assay [2] (setting [9]), 94.6%. The GFP response, % of DMSO in assay [4] was 96% (inactive); in assay [5], 99.3% (inactive); in assay [5] (setting [6]) it was 100%; in assay [5] (setting [7]), 96.8%.

Turning to `COc1cccc(CNC(=O)CCC(=O)N2Cc3cccc(OC)c3Oc3ncccc32)c1OC`, the GFP response vs DMSO in assay [1] was 99.4% (inactive); in assay [1] (setting [6]), 99.9%; in assay [1] (setting [7]), 99.2%; in assay [3] it was 102% (inactive). Further, the GFP response relative to DMSO was 95.4% (inactive) in assay [2], 96% in assay [2] (setting [8]) and 94% in assay [2] (setting [9]). For the same compound, the GFP response, % of DMSO in assay [4] is 100% (inactive); in assay [5], 104% (inactive); in assay [5] (setting [6]) it was 105%; in assay [5] (setting [7]), 104%.

Turning to `COc1ccc(NC(=S)NCCCCCC(=O)C[N+](=O)[O-])cc1`, the GFP response vs DMSO is 96% (inactive) in assay [1], 96.4% in assay [1] (setting [6]), 96.1% in assay [1] (setting [7]) and 98.3% (inactive) in assay [3]. For the same compound, the GFP response relative to DMSO was 90.2% (inactive) in assay [2], 91.2% in assay [2] (setting [8]) and 89.7% in assay [2] (setting [9]). The GFP response, % of DMSO in assay [4] is 98.7% (inactive); in assay [5], 99.7% (inactive); in assay [5] (setting [6]) it was 101%; in assay [5] (setting [7]), 97.3%.

As for `COc1ccc(OCC(O)CNC(=O)/C=C/c2cccc([N+](=O)[O-])c2)cc1` (stereo unspecified), the GFP response vs DMSO in assay [1] was 100% (inactive); in assay [1] (setting [6]), 100%; in assay [1] (setting [7]) it was 100%; in assay [3], 101% (inactive). The GFP response relative to DMSO in assay [2] was 104% (inactive); in assay [2] (setting [8]), 102%; in assay [2] (setting [9]), 104%. Besides, the GFP response, % of DMSO in assay [4] is 107% (inactive); in assay [5] it was 103% (inactive); in assay [5] (setting [6]) it was 103%; in assay [5] (setting [7]), 104%.

On to `CCOc1ccc(C(Nc2cccnc2)c2cc(Cl)c3cccnc3c2O)cc1` (stereo unspecified), for which the GFP response vs DMSO was 99.6% (inactive) in assay [1], 104% in assay [1] (setting [6]), 95.6% in assay [1] (setting [7]) and 122% (inactive) in assay [3]. The GFP response relative to DMSO was 164% (active) in assay [2], 144% in assay [2] (setting [8]) and 170% in assay [2] (setting [9]). Moreover, the GFP response, % of DMSO is 93.9% (inactive) in assay [4], 101% (inactive) in assay [5], 108% in assay [5] (setting [6]) and 94.9% in assay [5] (setting [7]).
